PMC4201344 (ACS Chemical Biology, 2014)
Positions count from the first letter of the chain named. “Also recorded” adds a separate entry of the source.

How the values were obtained:
[1] = target: GluClβ T6′A (Caenorhabditis elegans, UniProt Q17328, T283A); assay: two-electrode voltage clamp, Xenopus laevis oocytes; format: cell-based, C. elegans; conditions: glutamate
Outline: (§1)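 C. elegans GluClβ (mammalian codon-optimised) in pGEMhe, mutated by QuikChange; T7 mRNA. […] Voltage clamp at −60 mV in Ca-free ND96, pH 7.5. […] Peak currents taken from baseline, normalised, averaged per concentration, and fit to Hill equation (EC50, nH).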

[2] = target: GluClβ T13′S (Caenorhabditis elegans, UniProt Q17328, T290S); assay: as above; format: cell-based, C. elegans; conditions: glutamate
Chain of GluClβ T13′S (Q17328 23-434 T290S): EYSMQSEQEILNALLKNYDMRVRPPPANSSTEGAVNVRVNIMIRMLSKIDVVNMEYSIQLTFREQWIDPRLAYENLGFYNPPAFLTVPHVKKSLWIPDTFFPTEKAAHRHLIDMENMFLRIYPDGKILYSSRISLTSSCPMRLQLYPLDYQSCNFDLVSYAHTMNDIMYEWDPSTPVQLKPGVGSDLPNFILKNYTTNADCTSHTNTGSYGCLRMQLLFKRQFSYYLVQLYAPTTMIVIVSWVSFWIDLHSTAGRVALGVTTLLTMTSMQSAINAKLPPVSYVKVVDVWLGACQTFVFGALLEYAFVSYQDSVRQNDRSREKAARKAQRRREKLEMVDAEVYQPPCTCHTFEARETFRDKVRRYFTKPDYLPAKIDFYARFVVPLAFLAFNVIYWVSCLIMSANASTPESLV
Outline: as §1

[3] = target: GluClβ A20′S (Caenorhabditis elegans, UniProt Q17328, A297S); assay: as above; format: cell-based, C. elegans; conditions: glutamate
Chain of GluClβ A20′S (Q17328 23-434 A297S): as the sequence (Q17328 23-434 T290S) above, with S268T, A275S counted along it
Outline: as §1

[4] = target: GluClβ with α signal peptide (no T6′S) (Caenorhabditis elegans, UniProt Q17328); assay: two-electrode voltage clamp, Xenopus laevis oocytes; format: cell-based, C. elegans; conditions: α signal peptide chimera vs wild type
Chain of GluClβ with α signal peptide (no T6′S) (Q17328 23-434): as the sequence (Q17328 23-434 T290S) above, with S268T counted along it

[5] = target: T1, GluClβ with α signal peptide, T6′S, F96TAG Phe (Caenorhabditis elegans, UniProt Q17328, T283S); assay: two-electrode voltage clamp, Xenopus laevis oocytes, nonsense suppression; format: cell-based, C. elegans; conditions: glutamate
T1 sequence (Q17328 23-434 T283S): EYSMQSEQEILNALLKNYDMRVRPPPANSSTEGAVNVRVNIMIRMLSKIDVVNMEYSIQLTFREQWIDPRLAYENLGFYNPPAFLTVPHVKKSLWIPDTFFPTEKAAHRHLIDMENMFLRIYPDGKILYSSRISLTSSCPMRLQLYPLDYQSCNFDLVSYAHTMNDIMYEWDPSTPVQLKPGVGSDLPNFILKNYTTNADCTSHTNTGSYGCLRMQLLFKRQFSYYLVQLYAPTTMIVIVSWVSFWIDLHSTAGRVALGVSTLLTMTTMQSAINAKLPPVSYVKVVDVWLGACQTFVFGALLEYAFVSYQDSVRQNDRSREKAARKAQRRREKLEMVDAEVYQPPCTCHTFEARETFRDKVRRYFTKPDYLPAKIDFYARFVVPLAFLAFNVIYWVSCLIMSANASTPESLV
Outline: (§2)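 Site-specific TAG codon, read by 74mer THG73 tRNA ligated to dCA-acylated amino acid; NVOC removed by 5 min xenon-lamp irradiation just before injection. Oocytes coinjected with 37.5 ng mRNA plus ~1 μg/μL tRNA at 48 and 24 h pre-recording; unacylated 76mer tRNA served as read-through control.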

[6] = test system: GluClβ with α signal peptide, T6′S, F96TAG F2–Phe; assay: two-electrode voltage clamp, Xenopus laevis oocytes, nonsense suppression; format: cell-based, C. elegans; conditions: glutamate
[7] = target: T2, GluClβ with α signal peptide, T6′S, Y156TAG Phe (Caenorhabditis elegans, UniProt Q17328, T283S/Y182F); assay: two-electrode voltage clamp, Xenopus laevis oocytes, nonsense suppression; format: cell-based, C. elegans; conditions: glutamate
T2 sequence (Q17328 23-434 Y182F/T283S): T1 sequence (Q17328 23-434 T283S) with Y160F
Outline: as §2

[8] = test system: GluClβ with α signal peptide, T6′S, Y156TAG F2–Phe; assay: two-electrode voltage clamp, Xenopus laevis oocytes, nonsense suppression; format: cell-based, C. elegans; conditions: glutamate
[9] = target: T3, GluClβ T6′S, Y206TAG Phe (Caenorhabditis elegans, UniProt Q17328, T283S/Y232F); assay: two-electrode voltage clamp, Xenopus laevis oocytes, nonsense suppression; format: cell-based, C. elegans; conditions: glutamate
T3 sequence (Q17328 23-434 Y232F/T283S): T1 sequence (Q17328 23-434 T283S) with Y210F
Outline: as §2

[10] = test system: GluClβ T6′S, Y206TAG CN–Phe; assay: two-electrode voltage clamp, Xenopus laevis oocytes, nonsense suppression; format: cell-based, C. elegans; conditions: glutamate
[11] = target: GluClβ T6′S, Y156A (Caenorhabditis elegans, UniProt Q17328, T283S/Y182A); assay: two-electrode voltage clamp, Xenopus laevis oocytes; format: cell-based, C. elegans; conditions: glutamate
Chain of GluClβ T6′S, Y156A (Q17328 23-434 Y182A/T283S): as the sequence (Q17328 23-434 T290S) above, with Y160A, T261S, S268T counted along it
Outline: as §1

[12] = test system: GluClβ Y206 3,5-Me2-Phe; assay: two-electrode voltage clamp, Xenopus laevis oocytes, nonsense suppression; format: cell-based, C. elegans; conditions: glutamate
Outline: as §2

[13] = target: GluClα receptor (Caenorhabditis elegans, UniProt G5EBR3); conditions: in the absence of ivermectin, Xenopus laevis oocytes; cited from earlier work
Chain of GluClα receptor (G5EBR3 21-461): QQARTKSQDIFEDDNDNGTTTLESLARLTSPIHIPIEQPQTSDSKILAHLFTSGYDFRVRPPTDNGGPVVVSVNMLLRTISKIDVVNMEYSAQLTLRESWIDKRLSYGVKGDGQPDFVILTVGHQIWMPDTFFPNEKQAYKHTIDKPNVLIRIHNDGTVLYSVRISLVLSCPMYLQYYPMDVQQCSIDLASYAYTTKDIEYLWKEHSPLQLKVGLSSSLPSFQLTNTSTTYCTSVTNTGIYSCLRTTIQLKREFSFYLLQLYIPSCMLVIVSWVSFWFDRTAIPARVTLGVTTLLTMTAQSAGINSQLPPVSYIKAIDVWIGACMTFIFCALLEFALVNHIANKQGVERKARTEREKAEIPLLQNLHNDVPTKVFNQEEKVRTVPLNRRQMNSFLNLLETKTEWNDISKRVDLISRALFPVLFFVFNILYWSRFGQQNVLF

Chain of GluClβ T6′A (Q17328 23-434 T283A): as the sequence (Q17328 23-434 T290S) above, with T261A, S268T counted along it

With `N[C@@H](CCC(=O)O)C(=O)O` [glutamate] as the compound, how does the EC50 [1] read?
Its EC50 is “not functional; also recorded: very low response”.

And the EC50 [2]?
The EC50 was “not functional; also recorded: no response”.

What about the EC50 [3] of the same compound?
The EC50 was “no response”.

And the “increase in EC50” value [4]?
The value was < 3 fold.

What about the EC50 [5] of the same compound?
The EC50 was 0.012 ± 0.001 mM.

And the Hill [5]?
Its Hill is 2.8 ± 0.3.

What about the Imax [5] of the same compound?
Its Imax is 0.1–4 μA.

And the EC50 [6]?
The EC50 was 0.0047 ± 0.0001 mM.

What about the Hill [6] of the same compound?
Its Hill is 4.1 ± 0.5.

And the Imax [6]?
The Imax was 0.04–1 μA.

And the EC50 [7]?
The EC50 was 17 ± 1 mM.

What about the Hill [7] of the same compound?
Its Hill is 1.7 ± 0.1.

And the Imax [7]?
The Imax was 1–4 μA.

And the EC50 [8]?
Its EC50 is 49 ± 3 mM.

And the Hill [8]?
Its Hill is 1.8 ± 0.1.

And the Imax [8]?
Its Imax is 0.2–4 μA.

What about the EC50 [9] of the same compound?
The EC50 was 0.16 ± 0.01 mM.

And the Hill [9]?
The Hill was 3.0 ± 0.2.

And the Imax [9]?
Its Imax is 0.07–0.30 μA.

And the EC50 [10]?
The EC50 was 19 ± 1 mM.

What about the Hill [10] of the same compound?
Its Hill is 2.8 ± 0.2.

And the Imax [10]?
The Imax was 0.8–6 μA.

What about the EC50 [11] of the same compound?
Its EC50 is “no response”.

And the receptor function [12]?
The receptor function was “nonfunctional”.

And the activation by glutamate [13]?
Its activation by glutamate is “not activated”.
